We go through 18 molecules from ChEMBL document CHEMBL4190306, “Synthesis and structure-activity relationship study of novel 3-heteroarylcoumarins based on pyridazine scaffold as selective MAO-B inhibitors” (Eur J Med Chem, 2017).

A value given as a limit tells only on which side of the number the result lay.

The first data set concerns the target T1, Amine oxidase [flavin-containing] B (Homo sapiens, UniProt P27338).
T1 sequence (P27338 whole entry): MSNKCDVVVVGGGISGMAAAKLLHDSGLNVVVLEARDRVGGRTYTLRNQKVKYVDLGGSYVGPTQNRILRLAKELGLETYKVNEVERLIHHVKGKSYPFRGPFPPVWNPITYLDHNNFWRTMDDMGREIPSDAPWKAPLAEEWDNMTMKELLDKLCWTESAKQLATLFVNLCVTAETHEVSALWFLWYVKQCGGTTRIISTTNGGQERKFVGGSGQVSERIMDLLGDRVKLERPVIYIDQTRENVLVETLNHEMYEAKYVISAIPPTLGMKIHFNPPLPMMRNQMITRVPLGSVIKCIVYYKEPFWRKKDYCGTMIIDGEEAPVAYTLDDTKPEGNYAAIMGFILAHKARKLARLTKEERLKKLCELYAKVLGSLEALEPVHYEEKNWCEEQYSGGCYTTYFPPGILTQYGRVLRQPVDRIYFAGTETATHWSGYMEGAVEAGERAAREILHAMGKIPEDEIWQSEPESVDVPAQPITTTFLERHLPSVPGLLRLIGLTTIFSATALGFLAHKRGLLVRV
Briefly: Inhibition of human recombinant MAO-B expressed in baculovirus infected BTI-TN5B1-4 cells using p-tyramine as substrate assessed as reduction in H2O2 production preincubated for 15 mins followed by substrate addition measured after 15 mins by Amplex red dye based fluorescence assay. Format: cell-based.
Conditions: not given; call rule not given here
For the molecule `Cc1cccc2cc(-c3ccc(Cl)nn3)c(=O)oc12`, the IC50 (usually the concentration at which inhibition is half-maximal) turned out to be 22.7 µM.
For the molecule `COc1cccc2cc(-c3ccc(Cl)nn3)c(=O)oc12`, the IC50 turned out to be 30.1 µM.
On to `COc1ccc2cc(-c3ccc(Cl)nn3)c(=O)oc2c1`, for which the IC50 was 19.2 µM.
As to `COc1ccc2oc(=O)c(-c3ccc(OC)nn3)cc2c1`, the IC50 stood at 11.1 µM.
Take `Cc1cccc2cc(-c3ccc(Br)nn3)c(=O)oc12`: the IC50 worked out at 2.64 µM.
In the case of `COc1cccc2cc(-c3ccc(Br)nn3)c(=O)oc12`, the IC50 came out at 12.8 µM.
For the molecule `Cc1ccc2oc(=O)c(-c3ccc(Br)nn3)cc2c1`, the concentration for half-maximal inhibition (IC50) worked out at 2.16 µM.
Turning to `COc1ccc2oc(=O)c(-c3ccc(Cl)nn3)cc2c1`, the IC50 amounted to 8.8 µM.
In the case of `Cc1ccc2cc(-c3ccc(Cl)nn3)c(=O)oc2c1`, the concentration for half-maximal inhibition (IC50) came to 2.51 µM.
On the same count and under the same terms, the same measure for `Cc1ccc2cc(-c3ccc(Br)nn3)c(=O)oc2c1`: 0.75 µM; for `COc1ccc(-c2cc3cc(C)ccc3oc2=O)nn1`: 17.6 µM; for `COc1ccc(-c2cc3cccc(C)c3oc2=O)nn1`: 5.35 µM.
For `Cc1ccc2oc(=O)c(-c3ccc(Cl)nn3)cc2c1`, the half-maximal inhibitory concentration (IC50) came out at 13.5 µM.
With `COc1ccc2cc(-c3ccc(Br)nn3)c(=O)oc2c1`, the IC50 was 3.05 µM.
On the same count and under the same terms, the same measure for `COc1ccc(-c2cc3ccc(C)cc3oc2=O)nn1`: 13.5 µM.
As to `COc1ccc2oc(=O)c(-c3ccc(Br)nn3)cc2c1`, the IC50 was 0.56 µM.

A further data set relates to SH-SY5Y. Briefly: Cytotoxicity against human SH-SY5Y cells at 20 uM after 24 hrs by MTT assay.
Conditions: not given
Format: cell-based. In a few lines:
(§1)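 SH-SY5Y neuroblastoma cells were seeded at 1.10⁶/mL and incubated overnight. Compounds in DMSO (1%) were added, with 1% DMSO-treated cells as negative control, for 24 h. MTT solution (5 mg/ml in PBS, 10%) was then added for 2 h at 37 °C, and the crystals were dissolved in DMSO. A540 was read, and viability was taken as % of negative-control absorbance.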
A general note: Tetrazolium dyes change colour on reduction, which living cells bring about.
As for `COc1ccc(-c2cc3cccc(OC)c3oc2=O)nn1`, the Activity entry is recorded as “Toxic”.

Another data set addresses T1, Amine oxidase [flavin-containing] B. The experiment in a line: Inhibition of human recombinant MAO-B expressed in baculovirus infected BTI-TN5B1-4 cells using p-tyramine as substrate assessed as reduction in H2O2 production at 100 uM preincubated for 15 mins followed by substrate addition measured after 15 mins by Amplex red dye based fluorescence assay relative to control. To be noted: 0.25 h.
Regarding `COc1ccc2cc(-c3ccc(OC)nn3)c(=O)oc2c1`, the inhibition (in general, the share of the control response that was lost under treatment) at 100 µM is 45 to 50%.

A further data set is filed under the species Homo sapiens. Briefly: Selectivity index, ratio of IC50 for human recombinant MAO-A expressed in baculovirus infected BTI-TN5B1-4 cells to IC50 for human recombinant MAO-B expressed in baculovirus infected BTI-TN5B1-4 cells.
Conditions: not given
In a few lines:
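IC50 values for hMAO-A and hMAO-B were obtained in the same p-tyramine/Amplex Red assay (15 min pre-incubation, 37 °C, 15 min fluorescence read). Each IC50 came from linear least-squares regression of % inhibition versus log molar concentration, using 4–6 concentrations giving 20–80% inhibition. Selectivity was taken as IC50(MAO-A)/IC50(MAO-B).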
Take `Cc1cccc2cc(-c3ccc(Cl)nn3)c(=O)oc12`: the Ratio IC50 was over 4.4.
`COc1cccc2cc(-c3ccc(Cl)nn3)c(=O)oc12`: the Ratio IC50 is over 3.3.
For the molecule `COc1ccc2cc(-c3ccc(Cl)nn3)c(=O)oc2c1`, the Ratio IC50 is over 5.2.
In the case of `COc1ccc2oc(=O)c(-c3ccc(OC)nn3)cc2c1`, the Ratio IC50 is over 9.
On to `Cc1cccc2cc(-c3ccc(Br)nn3)c(=O)oc12`, for which the Ratio IC50 is over 37.9.
As for `COc1cccc2cc(-c3ccc(Br)nn3)c(=O)oc12`, the Ratio IC50 is over 7.8.
Regarding `Cc1ccc2oc(=O)c(-c3ccc(Br)nn3)cc2c1`, the Ratio IC50 was over 46.3.
Still for that read-out and setting: the same measure for `COc1ccc2oc(=O)c(-c3ccc(Cl)nn3)cc2c1`: over 11.4.
Consider `Cc1ccc2cc(-c3ccc(Cl)nn3)c(=O)oc2c1`, for which the Ratio IC50 is over 39.8.
`Cc1ccc2cc(-c3ccc(Br)nn3)c(=O)oc2c1`: the Ratio IC50 is over 133.
The same measure, in the same setting: for `COc1ccc(-c2cc3cc(C)ccc3oc2=O)nn1` the value was over 5.7.
Turning to `COc1ccc(-c2cc3cccc(C)c3oc2=O)nn1`, the Ratio IC50 was over 18.7.
As to `Cc1ccc2oc(=O)c(-c3ccc(Cl)nn3)cc2c1`, the Ratio IC50 was over 7.4.
For `COc1ccc2cc(-c3ccc(Br)nn3)c(=O)oc2c1`, the Ratio IC50 was over 32.8.
`COc1ccc(-c2cc3ccc(C)cc3oc2=O)nn1`: the Ratio IC50 is over 7.4.
In the case of `COc1ccc2oc(=O)c(-c3ccc(Br)nn3)cc2c1`, the Ratio IC50 was over 179.

Another data set addresses T1, Amine oxidase [flavin-containing] B. The experiment in a line: Inhibition of human recombinant MAO-B expressed in baculovirus infected BTI-TN5B1-4 cells using p-tyramine as substrate assessed as reduction in H2O2 production at 100 uM preincubated for 15 mins followed by substrate addition measured after 15 mins by Amplex red dye based fluorescence assay. To be noted: 0.25 h. In a few lines:
(§2)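 Microsomal hMAO-A (1.1 µg protein) or hMAO-B (7.5 µg protein) from baculovirus-infected insect cells was used, with each amount adjusted to an oxidation rate of 165±2 pmol p-tyramine/min. Enzyme and test drug in 0.5M sodium phosphate pH 7.4 were pre-incubated 15 min at 37 °C. The reaction was started with final 200 µM Amplex Red, 1 U/mL HRP and 1 mM p-tyramine. Resorufin fluorescence (ex 545/em 590 nm) was followed for 15 min at 37 °C, background without enzyme was subtracted, and controls received vehicle.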
For `COc1ccc(-c2cc3cccc(OC)c3oc2=O)nn1`, the “inhibition (INH)” value is reported as “Not Active”.

The subject of a further data set is SH-SY5Y. The experiment in a line: Cytotoxicity against human SH-SY5Y cells at 10 uM after 24 hrs by MTT assay. Format: cell-based.
Conditions: not given
An outline of the steps: as §1
Turning to `COc1ccc2cc(-c3ccc(OC)nn3)c(=O)oc2c1`, the Activity result is listed as “Non-Toxic”.
With `Cc1cccc2cc(-c3ccc(Cl)nn3)c(=O)oc12`, the Activity entry is reported as “Non-Toxic”.
With `COc1cccc2cc(-c3ccc(Cl)nn3)c(=O)oc12`, the Activity entry is recorded as “Non-Toxic”.
`COc1ccc2cc(-c3ccc(Cl)nn3)c(=O)oc2c1`: the Activity result was “Non-Toxic”.
As for `COc1ccc2oc(=O)c(-c3ccc(OC)nn3)cc2c1`, the Activity entry was “Non-Toxic”.
With `Cc1cccc2cc(-c3ccc(Br)nn3)c(=O)oc12`, the Activity result is given as “Non-Toxic”.
On the same count and under the same terms, for `COc1cccc2cc(-c3ccc(Br)nn3)c(=O)oc12` the value was “Non-Toxic”; for `COc1ccc(-c2cc3cccc(OC)c3oc2=O)nn1`, “Non-Toxic”; for `Cc1ccc2oc(=O)c(-c3ccc(Br)nn3)cc2c1`, “Non-Toxic”.
`COc1ccc2oc(=O)c(-c3ccc(Cl)nn3)cc2c1`: the Activity result is given as “Non-Toxic”.
Turning to `Cc1ccc2cc(-c3ccc(Cl)nn3)c(=O)oc2c1`, the Activity entry was “Non-Toxic”.
For `Cc1ccc2cc(-c3ccc(Br)nn3)c(=O)oc2c1`, the Activity entry is “Non-Toxic”.
Turning to `COc1ccc(-c2cc3cc(C)ccc3oc2=O)nn1`, the Activity result is on record as “Non-Toxic”.
Regarding `COc1ccc(-c2cc3cccc(C)c3oc2=O)nn1`, the Activity entry is reported as “Non-Toxic”.
On the same count and under the same terms, the same measure for `Cc1ccc2oc(=O)c(-c3ccc(Cl)nn3)cc2c1`: “Non-Toxic”.
In the case of `COc1ccc2cc(-c3ccc(Br)nn3)c(=O)oc2c1`, the Activity entry is reported as “Non-Toxic”.
As for `COc1ccc(-c2cc3ccc(C)cc3oc2=O)nn1`, the Activity entry is recorded as “Non-Toxic”.
For the molecule `COc1ccc2oc(=O)c(-c3ccc(Br)nn3)cc2c1`, the Activity result is given as “Non-Toxic”.

The target of another data set is T2, Amine oxidase [flavin-containing] A (Homo sapiens, UniProt P21397).
T2 sequence (P21397 whole entry): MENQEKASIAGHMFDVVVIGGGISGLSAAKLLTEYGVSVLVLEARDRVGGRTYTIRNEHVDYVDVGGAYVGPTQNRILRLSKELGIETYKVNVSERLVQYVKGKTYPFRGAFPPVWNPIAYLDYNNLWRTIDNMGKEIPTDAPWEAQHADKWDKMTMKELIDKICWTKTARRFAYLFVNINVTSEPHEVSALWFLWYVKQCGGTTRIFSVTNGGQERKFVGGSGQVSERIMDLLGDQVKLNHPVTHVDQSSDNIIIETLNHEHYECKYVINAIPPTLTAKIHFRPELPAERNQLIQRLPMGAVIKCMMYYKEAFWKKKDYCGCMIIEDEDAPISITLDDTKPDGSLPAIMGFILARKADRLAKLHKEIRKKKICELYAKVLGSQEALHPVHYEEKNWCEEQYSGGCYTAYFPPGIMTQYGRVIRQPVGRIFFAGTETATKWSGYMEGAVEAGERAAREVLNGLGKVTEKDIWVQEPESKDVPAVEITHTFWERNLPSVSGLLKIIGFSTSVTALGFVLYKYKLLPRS
Briefly: Inhibition of human recombinant MAO-A expressed in baculovirus infected BTI-TN5B1-4 cells using p-tyramine as substrate assessed as reduction in H2O2 production at 100 uM preincubated for 15 mins followed by substrate addition measured after 15 mins by Amplex red dye based fluorescence assay. To be noted: 0.25 h. An outline of the steps: as §2
As for `COc1ccc2cc(-c3ccc(OC)nn3)c(=O)oc2c1`, the “inhibition (INH)” value was “Not Active”.
Still for that read-out and setting: the same measure for `Cc1cccc2cc(-c3ccc(Cl)nn3)c(=O)oc12`: “Not Active”; for `COc1cccc2cc(-c3ccc(Cl)nn3)c(=O)oc12`: “Not Active”; for `COc1ccc2cc(-c3ccc(Cl)nn3)c(=O)oc2c1`: “Not Active”.
`COc1ccc2oc(=O)c(-c3ccc(OC)nn3)cc2c1`: the “inhibition (INH)” value is given as “Not Active”.
Same read-out and setting: for `Cc1cccc2cc(-c3ccc(Br)nn3)c(=O)oc12` the value was “Not Active”.
In the case of `COc1cccc2cc(-c3ccc(Br)nn3)c(=O)oc12`, the “inhibition (INH)” value is on record as “Not Active”.
`COc1ccc(-c2cc3cccc(OC)c3oc2=O)nn1`: the “inhibition (INH)” value was “Not Active”.
Still for that read-out and setting: the same measure for `Cc1ccc2oc(=O)c(-c3ccc(Br)nn3)cc2c1`: “Not Active”; for `COc1ccc2oc(=O)c(-c3ccc(Cl)nn3)cc2c1`: “Not Active”.
Still for that read-out and setting: for `Cc1ccc2cc(-c3ccc(Cl)nn3)c(=O)oc2c1` the value was “Not Active”; for `Cc1ccc2cc(-c3ccc(Br)nn3)c(=O)oc2c1`, “Not Active”.
Take `COc1ccc(-c2cc3cc(C)ccc3oc2=O)nn1`: the “inhibition (INH)” value is “Not Active”.
For `COc1ccc(-c2cc3cccc(C)c3oc2=O)nn1`, the “inhibition (INH)” value is listed as “Not Active”.
For the molecule `Cc1ccc2oc(=O)c(-c3ccc(Cl)nn3)cc2c1`, the “inhibition (INH)” value was “Not Active”.
With `COc1ccc2cc(-c3ccc(Br)nn3)c(=O)oc2c1`, the “inhibition (INH)” value is given as “Not Active”.
For the molecule `COc1ccc(-c2cc3ccc(C)cc3oc2=O)nn1`, the “inhibition (INH)” value is on record as “Not Active”.
The same measure, in the same setting: for `COc1ccc2oc(=O)c(-c3ccc(Br)nn3)cc2c1` the value was “Not Active”.
